Data: ChEMBL document CHEMBL1148478, “Benzo[f]azino[2,1-a]phthalazinium cations: novel DNA intercalating chromophores with antiproliferative activity” (2004)
The source made the active and inactive calls. The calls are words filed in the database; no cut-off is given here.

Legend:
SK-MEL-28 [1] = test: In vitro antiproliferative activity against human MEL-28 melanoma cell line; NS = Not significant; format: functional, cell-based
Outline: (§1)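 SRB colorimetric growth assay. Cells seeded at 5×10^3 per well in RPMI and left to attach in drug-free medium for 18 h. Compounds were then added in DMSO/H2O 3:7 and exposed for 72 h. Cells were fixed with cold 50% TCA for 60 min at 4 °C and stained with 0.4% SRB for 10 min. Bound dye was solubilized in Tris and OD read at 490 nm. GI50 was derived from control, test and time-zero OD. Triplicate; values above 10 μM were scored NS.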

IGROV-1 [2] = test: In vitro antiproliferative activity against human IGROV-ET ovarian cell line; NS = Not significant; format: functional, cell-based; outline: as §1
K562 [3] = test: In vitro antiproliferative activity against human K-562 cell line; format: functional; outline: as §1
HeLa [4] = test: In vitro antiproliferative activity against human HeLa-APL cervix cell line; NS = Not significant; format: functional, cell-based; outline: as §1
SK-BR-3 = test: In vitro antiproliferative activity against human SK-BR-3 breast cell line; format: functional; outline: as §1
PANC-1 [5] = test: In vitro antiproliferative activity against human PANC-1 pancreas cell line; NS = Not significant; format: functional, cell-based; outline: as §1
HT-29 [6] = test: In vitro antiproliferative activity against human HT-29 colon cell line; NS = Not significant; format: functional, cell-based; outline: as §1
IGROV-1 [7] = test: In vitro antiproliferative activity against human IGROV ovarian cell line; format: functional; outline: as §1
LoVo [8] = test: In vitro antiproliferative activity against human LOVO colon cell line; NS = Not significant; format: functional, cell-based; outline: as §1
DU-145 [9] = test: In vitro antiproliferative activity against human DU-145 prostate cell line; NS = Not significant; format: functional, cell-based; outline: as §1
A549 [10] = test: In vitro antiproliferative activity against human A-549 NSCL cell line; NS = Not significant; format: functional, cell-based; outline: as §1
LNCaP = test: In vitro antiproliferative activity against human LN-caP prostate cell line; format: functional; outline: as §1
LoVo [11] = test: In vitro antiproliferative activity against human LOVO-DOX colon cell line; NS = Not significant; format: functional, cell-based; outline: as §1
HeLa [12] = test: In vitro antiproliferative activity against human HeLa cervix cell line; NS = Not significant; format: functional, cell-based; outline: as §1
HT-29 [13] = test: In vitro antiproliferative activity against human HT-29 colon cell line; format: functional; outline: as §1
DU-145 [14] = test: In vitro antiproliferative activity against human DU-145 prostate cell line; format: functional; outline: as §1
LoVo [15] = test: In vitro antiproliferative activity against human LOVO colon cell line; format: functional; outline: as §1
HeLa [16] = test: In vitro antiproliferative activity against human HeLa-APL cervix cell line; format: functional; outline: as §1
PANC-1 [17] = test: In vitro antiproliferative activity against human PANC-1 pancreas cell line; format: functional; outline: as §1
HeLa [18] = test: In vitro antiproliferative activity against human HeLa cervix cell line; format: functional; outline: as §1
SK-MEL-28 [19] = test: In vitro antiproliferative activity against human MEL-28 melanoma cell line; format: functional; outline: as §1
A549 [20] = test: In vitro antiproliferative activity against human A-549 NSCL cell line; format: functional; outline: as §1
K562 [21] = test: In vitro antiproliferative activity against human K-562 cell line; NS = Not significant; format: functional, cell-based; outline: as §1
IGROV-1 [22] = test: In vitro antiproliferative activity against human IGROV-ET ovarian cell line; format: functional; outline: as §1
LoVo [23] = test: In vitro antiproliferative activity against human LOVO-DOX colon cell line; format: functional; outline: as §1

SMILES | GI50 (K562 [3]) | GI50 (HeLa [4]) | GI50 (SK-BR-3) | GI50 (LNCaP) | GI50 (LoVo [11]) | GI50 (HT-29 [13]) | GI50 (DU-145 [14]) | GI50 (LoVo [15]) | GI50 (HeLa [16]) | GI50 (PANC-1 [17]) | GI50 (HeLa [18]) | GI50 (SK-MEL-28 [19]) | GI50 (A549 [20]) | GI50 (LoVo [23]) | GI50 (IGROV-1 [2]) | GI50 (IGROV-1 [7]) | GI50 (IGROV-1 [22]) | other results
c1ccc(-c2n[n+]3ccccc3c3ccc4ccccc4c23)cc1 | 7.6 µM | inactive | 9.7 µM | 5.2 µM | inactive |  |  |  |  |  |  |  |  |  | inactive | 0.1 µM |  | GI50 (SK-MEL-28 [1]): inactive; GI50 (PANC-1 [5]): inactive; GI50 (HT-29 [6]): inactive; GI50 (LoVo [8]): inactive; GI50 (DU-145 [9]): inactive; GI50 (A549 [10]): inactive; GI50 (HeLa [12]): inactive
CCOc1ccc(-c2n[n+]3c4ccccc4ccc3c3ccc4ccccc4c23)cc1 | 6.7 µM |  | 3.9 µM | 2.6 µM | inactive | 5.4 µM | 5.8 µM | 6.3 µM | 7.4 µM | 4.9 µM | 4.6 µM | 5.3 µM | 6 µM |  | inactive | 2.6 µM |  | 
Cc1cc[n+]2nc(-c3ccccc3)c3c4ccccc4ccc3c2c1 |  | inactive | 4.6 µM | 4 µM | inactive |  |  |  |  |  |  | 8.4 µM |  |  | inactive | 6.5 µM |  | GI50 (PANC-1 [5]): inactive; GI50 (HT-29 [6]): inactive; GI50 (LoVo [8]): inactive; GI50 (DU-145 [9]): inactive; GI50 (A549 [10]): inactive; GI50 (K562 [21]): inactive; GI50 (HeLa [12]): inactive
COc1cccc2c1C(=O)c1c(O)c3c(c(O)c1C2=O)C[C@@](O)(C(=O)CO)C[C@@H]3O[C@H]1C[C@H](N)[C@H](O)[C@H](C)O1 [DOXORUBICIN] | 0.03 µM |  | 1.1 µM | 0.02 µM |  | 3.1 µM | 0.02 µM | 0.01 µM | 0.01 µM | 3.5 µM | 0.01 µM | 3.1 µM | 0.07 µM | 2.4 µM |  | 4.4 µM | 2.4 µM | 
CCOc1ccc(-c2n[n+]3ccccc3c3ccc4ccccc4c23)cc1 | 1.2 µM |  | 1.2 µM | 0.5 µM |  | 1.1 µM | 4.8 µM | 2.9 µM | 5 µM | 2.1 µM | 3.1 µM | 2.6 µM | 3 µM | 8 µM |  | 3.8 µM | 8.6 µM | 
c1ccc(-c2n[n+]3c4ccccc4ccc3c3ccc4ccccc4c23)cc1 | 0.4 µM |  | 0.5 µM | 0.3 µM |  | 0.4 µM | 1 µM | 0.6 µM | 0.1 µM | 1.3 µM | 0.7 µM | 1 µM | 0.8 µM | 3.5 µM |  | 0.5 µM | 2 µM | 

Second part, led by results:

GI50 (K562 [3]) | GI50 (HeLa [4]) | GI50 (SK-BR-3) | GI50 (LNCaP) | GI50 (LoVo [11]) | GI50 (HT-29 [13]) | GI50 (DU-145 [14]) | GI50 (LoVo [15]) | GI50 (HeLa [16]) | GI50 (PANC-1 [17]) | GI50 (HeLa [18]) | GI50 (SK-MEL-28 [19]) | GI50 (A549 [20]) | GI50 (LoVo [23]) | SMILES | GI50 (IGROV-1 [2]) | GI50 (IGROV-1 [7]) | GI50 (IGROV-1 [22]) | other results
1.5 µM |  | 0.5 µM | 0.4 µM |  | 1.2 µM | 3.1 µM | 3 µM | 4.1 µM | 3.4 µM | 3.8 µM | 2.5 µM | 4.2 µM | 5.4 µM | Cc1cccc2c3ccc4ccccc4c3c(-c3ccccc3)n[n+]12 |  | 1.7 µM | 2.9 µM | 
0.2 µM | inactive | 0.5 µM | 0.2 µM |  | 0.4 µM | 0.5 µM | 0.4 µM |  | 0.7 µM | 0.5 µM | 0.5 µM | 0.6 µM | 3.6 µM | Cc1ccc2c(ccc3c4ccc5ccccc5c4c(-c4ccccc4)n[n+]23)c1 |  | 0.5 µM | 1.8 µM | 
0.6 µM |  | 0.5 µM | 0.4 µM |  | 0.6 µM | 1.8 µM | 1 µM | 1.4 µM | 1 µM | 1.3 µM | 1.2 µM | 0.8 µM | 7 µM | CCOc1ccc(-c2n[n+]3c(C)cccc3c3ccc4ccccc4c23)cc1 |  | 2.4 µM | 4.5 µM | 
0.1 µM |  | 0.5 µM | 0.07 µM | inactive | 0.2 µM | 0.5 µM | 0.3 µM | 0.6 µM | 0.4 µM | 0.3 µM | 0.4 µM | 0.5 µM |  | CCOc1ccc(-c2n[n+]3c4ccc(C)cc4ccc3c3ccc4ccccc4c23)cc1 |  | 0.4 µM | 1.7 µM | 
